Results as given in paper PMC11157418 (Clinical and Translational Science, 2024).
Where a SMILES comes first, the peptide text is derived from it. [ ]: non-standard residue; d: D form. Nva = CCC[C@H](N)C(=O)O

Assays:
STAM mice = assay: STAM; type: in vivo, C57BL/6N mice
Method in brief: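 Male C57BL/6N mice received 200 μg streptozotocin s.c. at 2 days after birth and were fed HFD (57 kcal% fat) from week 4 to week 9. From week 6 to week 9, mice received saline vehicle or test compound at 0.5 or 5 mg/kg/day, by daily s.c. injection or s.c. osmotic pump (0.25 μL/h); n=6/group. Read-outs were body weight during treatment, and terminal plasma ALT/AST (dry-chemistry analyser) and liver weight. Unpaired two-sided t-test.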

[1] = tested on: human induced pluripotent stem (iPS) cell-derived hepatocytes; assay: LDH release cytotoxicity assay; type: cell-based; details: ALY688 0.5 to 2000 nM, globular adiponectin 1 μg/mL; 4 and 24 h; Figure S1B
Method in brief: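 iPS cell-derived human hepatocytes were exposed to test compound at 0.5, 1, 100, 500, 1000, 1500 and 2000 nM, to globular adiponectin 1 μg/mL, or to H₂O₂ 500 μM for 4 and 24 h. Cytotoxicity was quantified as LDH release by kit per manufacturer. Experiments were repeated at least three times; mean ± SEM.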

[2] = tested on: human induced pluripotent stem (iPS) cell-derived hepatocytes; assay: MTT cytotoxicity assay; type: cell-based; details: ALY688 0.5 to 2000 nM, globular adiponectin 1 μg/mL; 4 and 24 h; Figure S1A
Method in brief: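 iPS cell-derived human hepatocytes were exposed to test compound at 0.5, 1, 100, 500, 1000, 1500 and 2000 nM, to globular adiponectin 1 μg/mL, or to H₂O₂ 500 μM for 4 and 24 h. Viability was quantified by MTT formazan per manufacturer. Experiments were repeated at least three times; mean ± SEM.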

[3] = tested on: mice with TAA-induced liver injury / CCl4-induced liver fibrosis; details: cited from earlier work
[4] = Pharmacokinetic study after single s.c. injection; type: in vivo, Sprague-Dawley rats; details: male, Sprague-Dawley, rat, plasma, sc, 10 mg/kg
Method in brief: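 Male adult Sprague–Dawley rats (two per cage, 22–24°C, 12-h light cycle) received a single s.c. dose of 10 mg/kg. Plasma peptide was measured by LC–MS/MS. PK parameters were computed with values below LLOQ set to zero.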

[5] = cited from earlier work
liver of CDAHFD-fed mice = assay: Hepatic gene expression in CDAHF mouse model; type: in vivo, C57BL/6N mice; details: RT-qPCR, 30 mg/kg oral
CDAHFD-fed mice [6] = assay: Hepatic fibrosis in CDAHF mouse model; type: in vivo, C57BL/6N mice; details: 30 mg/kg daily oral; Figure 3a-c
CDAHFD-fed mice [7] = assay: CDAHF diet-induced mouse model of MASH; type: in vivo, C57BL/6N mice; details: 30 mg/kg/day oral dosing; Figure 2c-g
Method in brief: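 Male C57BL/6N mice, 8 weeks old, fed a choline-deficient, low-methionine high-fat diet (60 kcal% fat) for 12 weeks. From week 3, obeticholic acid 30 mg/kg was given daily by oral gavage in 0.5% CMC/0.01% Tween-80 for 9 weeks. Vehicle-treated chow-fed mice served as negative controls (n=10/group). End-of-treatment read-outs were serum ALT/AST by commercial kits, liver weight, hepatic TG and H&E NAS scoring.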

[8] = continuous infusion, high dose 5 mg/kg/day, vs control mice

| SMILES | Body weight during the treatment period (STAM mice; 0.5 or 5 mg/kg/day, daily s.c. or osmotic pump, Figure 1b) | Serum ALT level (STAM mice; [8]) | Serum AST level (STAM mice; [8]) | Serum ALT and AST levels (STAM mice; daily s.c. injection, 0.5 or 5 mg/kg/day, vs vehicle) | Cytotoxicity, LDH release assay [1] | Cytotoxicity, MTT assay [2] | Effect against TAA-induced liver injury and CCl4-induced liver fibrosis [3] | half-life [4] [min] | Stability in mouse plasma [5] | Hepatic expression of fatty acid oxidation genes (Acot1, Acox1, Cyp4a12) (liver of CDAHFD-fed mice; Figure 4e) | Hepatic expression of fibrosis-related genes (Tgfβ, Col1a1, Timp1) (liver of CDAHFD-fed mice; Figure 4f) | Expression of MASH-induced inflammatory genes (liver of CDAHFD-fed mice; Figure 4g) | Hepatic fibrosis by histological examination (CDAHFD-fed mice [6]) | Effect on alleviating MASH (CDAHFD-fed mice [7]) |
| --- | --- | --- | --- | --- | --- | --- | --- | --- | --- | --- | --- | --- | --- | --- |
| CCC[C@H](NC(=O)[C@@H]1CCCN1C(=O)[C@@H](NC(=O)[C@H](N)CC(N)=O)[C@@H](C)CC)C(=O)N[C@@H](CC(C)C)C(=O)N[C@@H](Cc1ccc(O)cc1)C(=O)N[C@H](CO)C(=O)N[C@@H](Cc1ccccc1)C(=O)N[C@@H](C)C(=O)N[C@H](CO)C(N)=O [ALY688] (H-[dN]IP[Nva]LY[dS]FA[dS]-NH2; N-terminus and C-terminus assumed) | did not induce change in body weight | slightly lower levels of ALT without statistical significance | significantly reduced | did not affect | No toxicity | No toxicity | liver protective effects | 27 | good stability | – | – | – | – | – |
| CC[C@H]1[C@@H](O)[C@@H]2[C@H](CC[C@]3(C)[C@@H]([C@H](C)CCC(=O)O)CC[C@@H]23)[C@@]2(C)CC[C@@H](O)C[C@@H]12 [OCA, obeticholic acid] | – | – | – | – | – | – | – | – | – | restored | appeared to reduce the expression of most of these fibrotic genes, although without statistical significance | failed to reverse | protective effects against hepatic fibrosis | did not show beneficial effects |
